Results on one compound are retold here after ChEMBL document CHEMBL1154373, “Laetirobin from the parasitic growth of Laetiporus sulphureus on Robinia pseudoacacia” (J Nat Prod, 2009).

The nature of data set [1]: Drug localization in large vesicles of mouse Neuro2A cells at 1 nM after 1 hr by fluorescence microscopy. Format: ADME, cell-based. Conditions: 0.001 µM.
The test system of data set [2] is HCT-116. Kind of data set: Inhibition of mitosis in human HCT116 cells assessed as hyperfilamentation of actin at 1 nM by FITC-phalloidin staining. Format: functional, cell-based. In short, it runs like this:
(§1)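 Cells treated with 1 nM compound before entry into mitosis, then fixed with formalin. Stained for microtubules with BODIPY-FL paclitaxel, actin with FITC-phalloidin, and DNA. Analysed by confocal microscopy for actin filamentation, microtubule structure and daughter-cell separation.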

For data set [3], the system named is N2a. Briefly: Inhibition of mitosis in mouse Neuro2a cells assessed as microtubule disassociation at 1 nM by BODIPY-FL paclitaxel staining. Format: functional, cell-based. In short, it runs like this:
as §1

Data set [4] can be described thus: Drug localization in nuclear envelope of human HCT116 cells at 1 nM after 1 hr by confocal microscopy. It counts as ADME, cell-based. Conditions: hct-116, 1 h, 0.001 µM.
Data set [5] deals with N2a. Briefly: Inhibition of mitosis in mouse Neuro2a cells assessed as chromatin compactness at 1 nM after 6 to 12 hrs by time-lapse microscopy. It counts as functional, cell-based. An outline of the steps:
(§2)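 Cells treated with 1 nM compound and followed by time-lapse microscopy imaging the compound's native fluorescence. Bleb formation and chromatin compaction scored at 6 h and 12 h after treatment.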

For data set [6], the system named is HeLa. Briefly: Inhibition of mitosis in human HeLa cells assessed as microtubule disassociation at 1 nM by BODIPY-FL paclitaxel staining. It counts as functional, cell-based. In short, it runs like this: as §1
For data set [7], the system named is N2a. Kind of data set: Inhibition of mitosis in mouse Neuro2a cells assessed as membrane scarring between daughter cells at 1 nM by confocal microscopy. It counts as functional, cell-based. An outline of the steps: as §1
Data set [8] in a line: Drug localization in large vesicles of human HCT116 cells at 1 nM after 1 hr by confocal microscopy. It counts as ADME, cell-based. The conditions noted are these: hct-116, 1 h, 0.001 µM.
For data set [9], the system named is HCT-116. Briefly: Inhibition of mitosis in human HCT116 cells assessed as membrane scarring between daughter cells at 1 nM by confocal microscopy. Format: functional, cell-based. In short, it runs like this: as §1
The test system of data set [10] is HCT-116. Kind of data set: Inhibition of mitosis in human HCT116 cells assessed as microtubule disassociation at 1 nM by BODIPY-FL paclitaxel staining. It counts as functional, cell-based. An outline of the steps:
as §1

Data set [11] relates to HeLa. Kind of data set: Inhibition of mitosis in human HeLa cells assessed as actin hyperfilamentation at 1 nM by FITC-phalloidin staining. It counts as functional, cell-based. An outline of the steps: as §1
Data set [12] has as its system HeLa. Kind of data set: Inhibition of mitosis in human HeLa cells assessed as membrane scarring between daughter cells at 1 nM by confocal microscopy. It counts as functional, cell-based. In short, it runs like this:
as §1

Data set [13] concerns N2a. Kind of data set: Inhibition of mitosis in mouse Neuro2a cells assessed as actin hyperfilamentation at 1 nM by FITC-phalloidin staining. Format: functional, cell-based. In short, it runs like this: as §1
In data set [14] the test system is N2a. Kind of data set: Cytostatic activity against mouse Neuro2a cells. It counts as functional, cell-based.
Data set [15] in a line: Drug localization in lysosome of human HCT116 cells at 1 nM assessed as increase of fluorescence with acidity after 1 hr by spectrophotometric analysis. It counts as ADME, cell-based. Conditions: hct-116, 1 h, 0.001 µM.
The subject of data set [16] is HeLa. Briefly: Inhibition of mitosis in human HeLa cells assessed as bleb formation at 1 nM after 6 to 12 hrs by time-lapse microscopy. Format: functional, cell-based. In short, it runs like this: as §2
For data set [17], the system named is HCT-116. Briefly: Inhibition of mitosis in human HCT116 cells assessed as chromatin compactness at 1 nM after 6 to 12 hrs by time-lapse microscopy. It counts as functional, cell-based. In short, it runs like this: as §2
The subject of data set [18] is HeLa. Briefly: Cytostatic activity against human HeLa cells. Format: functional, cell-based.
Data set [19] deals with HCT-116. Kind of data set: Cytostatic activity against human HCT116 cells. It counts as functional, cell-based.
For data set [20], the system named is HCT-116. Kind of data set: Inhibition of mitosis in human HCT116 cells assessed as bleb formation at 1 nM after 6 to 12 hrs by time-lapse microscopy. It counts as functional, cell-based. An outline of the steps: as §2
The test system of data set [21] is N2a. Kind of data set: Inhibition of mitosis in mouse Neuro2a cells assessed as bleb formation at 1 nM after 6 to 12 hrs by time-lapse microscopy. It counts as functional, cell-based. In short, it runs like this:
as §2

Data set [22] is described as follows: Drug localization in nuclear envelope of mouse Neuro2A cells at 1 nM after 1 hr by fluorescence microscopy. Format: ADME, cell-based. Conditions: 0.001 µM.
The test system of data set [23] is HeLa. Briefly: Inhibition of mitosis in human HeLa cells assessed as chromatin compactness at 1 nM after 6 to 12 hrs by time-lapse microscopy. Format: functional, cell-based. An outline of the steps: as §2

The structures appear in SMILES notation. The source made the active and inactive calls. The rule behind the calls is not given here.

Consider `CC(=O)c1cc2c(cc1O)OC1=C(c3cc4cc(C(C)=O)c(O)cc4o3)CCC(c3cc4cc(C(C)=O)c(O)cc4o3)(c3cc4cc(C(C)=O)c(O)cc4o3)C12` (racemic), for which the outcome in data set [1], in [4], in data set [8], in [15] and in data set [22] was Active. For the same compound, the result in the data set on HCT-116 [2], with N2a [3], in the data set with N2a [5], in the data set with HeLa [6], in the data set on N2a [7] and with HCT-116 [9] was Active. Moreover, the result in the data set on HCT-116 [10], with HeLa [11], in the data set with HeLa [12], in the data set on N2a [13], in the data set with HeLa [16] and with HCT-116 [17] was Active. The outcome with HCT-116 [20], with N2a [21] and in the data set on HeLa [23] was Active. For the same compound, the IC50 (usually the point on the concentration scale where inhibition reaches its midpoint) was determined as 0.092 nM in the data set on N2a [14], 0.12 nM in the data set on HeLa [18] and 0.54 nM with HCT-116 [19].
